Most compounds without a hit are left out; they make up all but 2.9% or so of the library.
A3A deaminase = human APOBEC3A DNA deaminase inhibition; P31941; recombinant A3A, FAM/TAMRA ssDNA deamination fluorescence; inhibition, % at 20 µM; 330,000 tested, 0.41% active;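 active = at least 40% inhibition at 20 µM here, with at most 30% in a related deaminase screen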;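 note: plate controls were A3A with DMSO for no effect and wells lacking A3A enzyme for full effect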
APOBEC3G inh = APOBEC3G (human) deaminase inhibition. recombinant A3G, ssDNA deamination FAM/TAMRA fluorescence. AID 493012. 330,000 tested, 0.28% active. inhibition, % at 20 µM. Q9HC16;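 active = inhibition of at least 40% at 20 µM, with no more than 30% in the related APOBEC3A deaminase screen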;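 note: plate controls were DMSO wells with A3G for no effect and wells lacking A3G enzyme for full effect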
Target sequence (Q9HC16 whole entry, looked up): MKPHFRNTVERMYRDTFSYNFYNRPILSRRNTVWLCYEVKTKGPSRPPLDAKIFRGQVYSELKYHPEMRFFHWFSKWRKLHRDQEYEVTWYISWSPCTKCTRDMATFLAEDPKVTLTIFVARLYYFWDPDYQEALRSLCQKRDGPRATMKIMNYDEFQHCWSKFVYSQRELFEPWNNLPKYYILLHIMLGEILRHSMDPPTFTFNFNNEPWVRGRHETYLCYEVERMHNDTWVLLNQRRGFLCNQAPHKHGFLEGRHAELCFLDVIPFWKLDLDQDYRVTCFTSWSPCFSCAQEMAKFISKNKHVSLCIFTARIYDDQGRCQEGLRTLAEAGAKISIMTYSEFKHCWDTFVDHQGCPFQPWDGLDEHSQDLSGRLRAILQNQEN
HCV core dimer = HCV core protein dimerization inhibition. TR-FRET GST/Flag-core106 dimerization, 1536-well. inhibition, % at 5 µM. 300,000 tested, 0.33% active. AID 1899;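 active = inhibition above the mean of all tested compounds plus 3 SD, set per screening campaign, cut at about 45% in these data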
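System: GST-tagged and Flag-tagged HCV core protein residues 1-106 / Input: core106 proteins, GST 13.5 nM and Flag 17 nM / Buffer or medium: KF-containing HEPES buffer, pH 7.45, DTT, CHAPS, BSA / Probe or stimulus: Eu-anti-GST and XL665-anti-Flag labelled anti-tag antibodies / Schedule: 4 h, 22.5 °C incubation / Technique: TR-FRET 671 and 617 nm emission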
PRMT1 FP inh = blocks human protein arginine methyltransferase 1 | Q99873 | recombinant PRMT1, activity-based probe fluorescence polarization | inhibition, % at 2.79 µM | 370,000 tested, 1.3% active;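 active = inhibition above about 21% made by adding two undisclosed values, limit read from the data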
HCV NS3 hel inh = inhibitors of Hepatitis C virus NS3 helicase. NS3 helicase DNA unwinding, Cy5 molecular beacon fluorescence. inhibition, % at 10.9 µM. 290,000 tested, 0.56% active;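 active = inhibition above the mean of all tested compounds plus 3 SD, set per campaign, cut at about 35% in these data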;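 note: 0% = DMSO wells and 100% = thioflavine S control wells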
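Control set: DMSO versus 110 µM thioflavine S; Material: NS3 helicase fragment of HCV; Measured by: Cy5 fluorescence at 0 and 60 min, beacon hairpin quenching; Read-out basis: percent inhibition from t60/t0 fluorescence ratio; Times: reaction time 60 min, 25 °C; Repeats: single replicate; Compound dosing: single dose, 10.9 µM nominal final, DMSO 0.8% final.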
ABHD5 PLIN5 PPI = inhibitors of human ABHD5-perilipin-5 interaction. Q00G26+Q8WTS1. Split G. princeps luciferase complementation, luminescence, 4 h. inhibition, % at 4 µM. 360,000 tested, 0.78% active;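 active = inhibition above the mean inhibition across every tested compound plus 3 SD, cut at about 22% in these data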;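 note: 0% = DMSO only wells and the 100% control is not disclosed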
PRMT1 confirm = confirmation of human PRMT1 inhibitors | inhibition, % at 2.79 µM | 3,300 tested, 42% active | shares compounds with PRMT1 FP inh | recombinant His-PRMT1, activity-based probe fluorescence polarization;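 active = mean inhibition across replicates above the hit cutoff derived for the earlier primary screen, cut at about 22% in these data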
An asterisk follows results filed as active; · = no result shown.

SMILES | A3A deaminase | APOBEC3G inh | HCV core dimer | PRMT1 FP inh | HCV NS3 hel inh | ABHD5 PLIN5 PPI | PRMT1 confirm
O=C(CSCC(=O)c1ccccc1)Nc1ccccc1Cl | -2.2 | -1.4 | 0.9 | 98.5* | -3.4 | -3.3 | 27.9*
COc1ccc(S[C@]2(C(=O)N3CCCC3)CC(=O)N(C(=O)c3ccccc3)[C@@H]2c2ccc(OC)cc2)cc1 | · | · | · | 73.7* | · | · | 72.6*
CC(=O)Nc1ccc(SCC(=O)c2cc(C)ccc2C)cc1 | 1.9 | 11.0 | -18.2 | 28.6* | 9.7 | -1.3 | 24.8*
C[C@H](CO)N1C[C@H](C)[C@@H](CN(C)S(=O)(=O)c2ccccc2C#N)OCc2cn(nn2)CCCC1=O | · | · | · | 4.5 | · | -1.7 | ·
O=C(Cn1cc(C(F)(F)F)ccc1=O)NC1CCCC1 | 1.9 | -3.1 | · | 2.5 | · | 7.3 | ·
COC(=O)[C@]12C[C@H](CC(=O)N3CCSCC3)C(=O)N(CCC3=CCCCC3)C1=C[C@H](C(C)(C)C)O[C@@H]2C | · | · | · | -1.7 | · | · | ·
COCCCNC(=O)[C@@H](Cc1ccccc1)NC(=O)CC[C@H]1O[C@@H](n2ccc(=O)[nH]c2=O)[C@H](O)[C@@H]1O | · | · | · | 6.6 | · | 10.6 | ·
COc1ccc(/C=C(/NC(=O)c2ccc(Br)o2)C(=O)Nc2cccc(C(=O)O)c2)cc1 | · | · | · | 2.4 | · | 8.9 | ·
N#C/C(=C\c1ccc(N2CCOCC2)c([N+](=O)[O-])c1)c1nc2ccccc2[nH]1 | -5.4 | -7.0 | 6.6 | 0.6 | -4.2 | 0.4 | ·
C[n+]1c2n(c3ccccc31)N=C(c1ccccc1)CS2 | -3.9 | -10.2 | 5.4 | 47.5* | -6.2 | -7.5 | 8.0
COc1ccc(S(=O)(=O)CCC(=O)Nc2cc(C)ccc2OC)cc1 | -0.7 | -6.5 | 8.2 | 1.1 | -3.0 | 2.5 | ·
Clc1ccc(N=c2ssnc2Cl)cc1 | -1.5 | 76.3* | -0.6 | 72.6* | 4.6 | 0.8 | 92.6*
OCC(O)C(O)C(O)C(O)C1NCCS1 (centres undefined) | -4.7 | -7.6 | -1.0 | 31.8* | 3.9 | -29.1 | 15.7
COC(=O)[C@@]1(Sc2ccc(C)cc2)CC(=O)N(C(=O)c2ccccc2)[C@@H]1c1ccccc1 | · | · | · | 67.8* | · | 2.9 | 77.3*
CCSc1nc(O)cc(=O)[nH]1 | -4.0 | -5.2 | -6.1 | -1.9 | -2.5 | 11.6 | ·
O=C1CC(c2ccco2)CC(O)=C1C=Nc1cc(Cl)cc(Cl)c1 (centres undefined) | 12.0 | 2.0 | 5.7 | 27.8* | 21.7 | 4.8 | 13.3
COc1cc2c(cc1OC)C(c1ccc(N(C)C)cc1)NCC2 (centres undefined) | -6.1 | -3.0 | 6.5 | -0.5 | -11.2 | -3.6 | ·
c1ccc(SC23CCCCN(CCC2)[C@]32CO2)cc1 (some centres undefined) | · | · | · | 7.1 | · | -3.0 | ·
CN1C(=O)CS(=O)c2ccc(C(=O)NC3CC3)cc21 (centres undefined) | -0.2 | -0.8 | -2.3 | 37.1* | 11.4 | -4.9 | 4.0
CSc1ncnc2c1ncn2CCCN(C)CCc1ccccn1 | · | · | · | 0.8 | · | 1.5 | ·
COc1ccc(NC(=O)N(C)C[C@H]2OCCCC[C@H](C)Oc3ccc(NS(=O)(=O)c4cn(C)cn4)cc3C(=O)N([C@H](C)CO)C[C@@H]2C)cc1 | · | · | · | -6.4 | · | 1.6 | ·
COc1ccc(CN2C(=O)c3ccnn3CC2(C)c2nnnn2-c2c(C)cccc2C)cc1 (centres undefined) | · | · | · | 0.9 | · | · | ·
CCSc1nc(=S)cc(C)[nH]1 | · | · | -6.8 | 69.2* | -2.3 | -13.3 | 41.2*
C=CCN=C1NC(c2ccccc2)C(C(=O)OC)=C(C)N1C (centres undefined) | · | · | · | -2.4 | · | · | ·
O=C1CSC(=NC(=O)c2ccccc2)N1 | -0.9 | -4.6 | -1.1 | 77.6* | -2.4 | -17.8 | 14.6
Cn1cc(S(=O)(=O)NC[C@H]2O[C@@H](n3cnc4c(N)ncnc43)[C@H](O)[C@@H]2O)cn1 | 0.5 | 0.6 | · | -1.3 | · | 15.8 | ·
COc1ccc(N2C(=O)CC(N3CCCC4CCCCC43)C2=O)cc1 (centres undefined) | -0.1 | 2.4 | -3.7 | 52.5* | 1.6 | 8.3 | 3.2
COc1ccc(-c2cc3nc(NCCNC(C)=O)n(C)c(=O)c3s2)c(C)c1 | · | · | · | -2.5 | · | 4.4 | ·

Screens (PubChem BioAssay)
